Published values gathered from unrelated publications.
Lines come from different studies, so protocols differ.
Target: Calcium/calmodulin-dependent protein kinase type IV (CAMK4, Homo sapiens, UniProt Q16566)
One construct used (Q16566 1-473): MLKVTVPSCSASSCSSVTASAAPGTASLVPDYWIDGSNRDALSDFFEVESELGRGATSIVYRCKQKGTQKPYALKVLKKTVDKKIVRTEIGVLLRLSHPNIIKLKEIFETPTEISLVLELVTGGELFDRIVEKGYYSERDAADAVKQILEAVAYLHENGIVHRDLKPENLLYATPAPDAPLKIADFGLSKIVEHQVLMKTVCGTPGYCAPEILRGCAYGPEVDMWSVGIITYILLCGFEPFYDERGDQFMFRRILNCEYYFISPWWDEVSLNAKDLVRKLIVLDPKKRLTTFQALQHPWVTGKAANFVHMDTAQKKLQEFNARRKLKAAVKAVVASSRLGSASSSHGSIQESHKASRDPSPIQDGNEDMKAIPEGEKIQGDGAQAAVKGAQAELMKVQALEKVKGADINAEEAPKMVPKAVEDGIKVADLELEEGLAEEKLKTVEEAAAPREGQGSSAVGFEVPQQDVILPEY

SMILES | read-out | action | technique | concentration | measurement | result
Cc1cnc(NC2CCOCC2)nc1-n1cnc(C(=O)NC(CN)c2cc(F)cc(Cl)c2)c1 (centres unmarked) | enzyme activity | inhibitor | radiometric | 1 µM | remaining activity | 49%
CCN(CC)c1ccc(C2=NNC(=O)CC2C)cc1[N+](=O)[O-] (centres unmarked) | enzyme activity | inhibitor | – | 10 µM | remaining activity | 102%
Oc1cccc(-c2nc(N3CCOCC3)c3oc4ncccc4c3n2)c1 | cell-free assay | – | – | 0.5 µM | remaining signal | 103%
COc1cc2ncnc(Nc3ccc(Oc4ccccc4)c(C)c3C)c2cc1OC | enzyme activity | inhibitor | – | 1 µM | inhibition | -2%
COc1cc(Cl)c(C(=O)N[C@@H](CN[C@H]2CC[C@@H](N)CC2)Cc2ccc(C#N)cc2)cc1-c1ccc(CN[C@H](C)c2ccc(C)cc2)o1 | enzyme activity | inhibitor | – | 1 µM | remaining activity | 92%
Clc1ccc(Nc2nnc(Cc3ccncc3)c3ccccc23)cc1 | cell-free assay | – | – | 0.5 µM | remaining signal | 93.4%
CNC(=O)c1cc(Oc2ccc(NC(=O)Nc3ccc(Cl)c(C(F)(F)F)c3)cc2)ccn1 | enzyme activity | inhibitor | – | 0.3 µM | inhibition | -4%
O=C(Nc1cnn(-c2csc(C(=O)NC3COC3)c2)c1)Nc1c(F)cccc1Cl | enzyme activity | inhibitor | – | 5 µM | remaining activity | 98.7%
Cn1c2c(Cl)c(Cl)ccc2c2cc[nH]c(=O)c21 | thermal stability | – | DSF | 10 µM | ΔTm | 0.4 °C
CC(C)c1ccc(NC(=O)c2cccs2)c(-c2nc3ccccc3[nH]c2=O)c1 | enzyme activity | inhibitor | – | 1 µM | activity vs control | 116%
CN([C@@H]1CCc2c(CC(=O)O)c3ccccc3n2C1)S(=O)(=O)c1ccc(F)cc1 | cell-free assay | – | competition with immobilised ligand | 1 µM | remaining binding | 85%
CC(C)(O)[C@H]1CC[C@H](Nc2ccc3ncc(-c4cccc(C(F)(F)F)c4)n3n2)CC1 | enzyme activity | inhibitor | – | 1 µM | remaining activity | 107%
COc1cc2c(N3CCN(C(=O)Nc4ccc(OC(C)C)cc4)CC3)ncnc2cc1OCCCN1CCCCC1 | cell-free assay | – | – | 0.5 µM | remaining signal | 99.3%
Cc1nccc(COC(=O)N2C[C@@H]3[C@@H](CNC(=O)c4ccc5[nH]nnc5c4)[C@@H]3C2)n1 | cell-free assay | – | competition with immobilised ligand | 1 µM | remaining binding | 95%
Cc1ccc(C(=O)Nc2ccc(CN3CCN(C)CC3)c(C(F)(F)F)c2)cc1C#Cc1cnc2cccnn12 | enzyme activity | inhibitor | – | 23.5 nM | remaining activity | 100%
CN(C)C1CCN(CC#Cc2nn(C3CCCC3)c3nc(NCc4ccccc4)ncc23)C1 (centres unmarked) | enzyme activity | inhibitor | FRET | 1 µM | inhibition | 7%

SMILES | read-out | action | technique | concentration | measurement | result
CCC1(CC)NC(=O)c2c(c3ccc(Cl)c(Cl)c3n2C)C1C#N (centres unmarked) | thermal stability | – | DSF | 10 µM | ΔTm | -0.2 °C
O=C(NS(=O)(=O)c1ccc(NCC2CCOCC2)c([N+](=O)[O-])c1)c1ccc(N2CCN(Cc3ccc(C(F)(F)F)cc3-c3ccc(Cl)cc3)CC2)cc1Oc1cnc2[nH]ccc2c1 | cell-free assay | – | competition with immobilised ligand | 1 µM | remaining binding | 100%
CC1(C)NC(=O)c2[nH]c3c(Cl)c(Cl)ccc3c2C1C#N (centres unmarked) | thermal stability | – | DSF | 10 µM | ΔTm | -0.1 °C
O=C(O)c1ccc2c3c1cccc3c(=O)n1c3ccccc3nc21 | cell-free assay | – | – | 0.5 µM | remaining signal | 101%
Nc1ncnc2occ(-c3ccc(NC(=O)Nc4cc(C(F)(F)F)ccc4F)cc3)c12 | cell-free assay | inhibitor | – | 20 µM | remaining signal | 1.5%
Cc1cc(NC(=O)c2cccc3cc(-c4cccc5[nH]nc(N)c45)ccc23)ccc1F | enzyme activity | inhibitor | – | 0.1 µM | activity vs control | 104%
Cn1nc(C(=O)NCc2ccc(C(=O)O)cc2)cc1-c1ccc2[nH]ccc2c1 | cell-free assay | – | competition with immobilised ligand | 0.1 µM | remaining binding | 92%
CN1CCC2(CC1)NC(=O)c1c(c3ccc(Cl)c(Cl)c3n1C)C2C#N (racemic) | thermal stability | – | DSF | 10 µM | ΔTm | -0.2 °C
O=S(=O)(NC1CCC(c2cc(F)ccc2F)(S(=O)(=O)c2ccc(Cl)cc2)CC1)C(F)(F)F (centres unmarked) | cell-free assay | – | competition with immobilised ligand | 1 µM | remaining binding | 100%
N#CC1c2c([nH]c3c(Cl)c(Cl)ccc23)C(=O)NC12CCCCC2 (racemic) | thermal stability | – | DSF | 10 µM | ΔTm | 0.6 °C
CC(=O)c1c(NS(C)(=O)=O)c2cc(-c3ccc(Cl)cc3)c(-c3ccc(Cl)cc3Cl)nc2n(C)c1=O | cell-free assay | – | competition with immobilised ligand | 1 µM | remaining binding | 100%
N#CCCc1ccc2c(c1)-c1[nH]c3ccc([N+](=O)[O-])cc3c1CC(=O)N2 | cell-free assay | – | – | 0.5 µM | remaining signal | 98.4%
CCc1ccccc1C(=O)Nc1n[nH]c2c(C)c(F)c(C3C(C#N)=C(C)N(C)C(C)=C3C#N)cc12 | cell-free assay | – | competition with immobilised ligand | 1 µM | remaining binding | 56%
CCN(CC)CCNC(=O)c1c(C)[nH]c(/C=C2\C(=O)Nc3ccc(F)cc32)c1C | enzyme activity | inhibitor | – | 0.3 µM | inhibition | 22%
Cn1c2c(c3ccccc31)C(C#N)C(C)(C)NC2=O (centres unmarked) | thermal stability | – | DSF | 10 µM | ΔTm | 0 °C
COc1cccc(CNC(=O)c2nc3scc(COCc4ccc(C(=O)O)cc4)c3c(=O)[nH]2)c1 | cell-free assay | – | competition with immobilised ligand | 1 µM | remaining binding | 100%
